Measurements reported in ChEMBL document CHEMBL4665627 (Eur J Med Chem, 2019).
≈ marks a conversion by molar mass, not a printed value. Calls of active or inactive are those of the source. The rule behind the calls is not given here.

How the values were obtained:
Pseudomonas aeruginosa [1] = assay: Antibacterial activity against Pseudomonas aeruginosa assessed as inhibition of bacterial growth after 24 hrs by CLSI protocol based two fold serial dilution method; format: functional
Summary of the method: (§1)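 Two-fold serial broth dilution in 96-well plates following CLSI; MIC (mM) taken as the lowest concentration giving complete growth inhibition; MIC values from three independent experiments.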

Escherichia coli [2] = assay: Antibacterial activity against Escherichia coli assessed as inhibition of bacterial growth after 24 hrs by CLSI protocol based two fold serial dilution method; format: functional; summary of the method: as §1
Aspergillus fumigatus = assay: Antifungal activity against Aspergillus fumigatus assessed as inhibition of fungal growth after 24 hrs by CLSI protocol based two fold serial dilution method; format: functional; summary of the method: as §1
Staphylococcus aureus [3] = assay: Antibacterial activity against Staphylococcus aureus ATCC 29213 assessed as inhibition of bacterial growth after 24 hrs by CLSI protocol based two fold serial dilution method; format: functional
Acinetobacter baumannii = assay: Antibacterial activity against Acinetobacter baumannii assessed as inhibition of bacterial growth after 24 hrs by CLSI protocol based two fold serial dilution method; format: functional; summary of the method: as §1
Escherichia coli [4] = assay: Antibacterial activity against Escherichia coli ATCC 25922 assessed as inhibition of bacterial growth after 24 hrs by CLSI protocol based two fold serial dilution method; format: functional; summary of the method: as §1
Pseudomonas aeruginosa [5] = assay: Antibacterial activity against Pseudomonas aeruginosa ATCC 27853 assessed as inhibition of bacterial growth after 24 hrs by CLSI protocol based two fold serial dilution method; format: functional; summary of the method: as §1
Candida parapsilosis = assay: Antifungal activity against Candida parapsilosis ATCC 22019 assessed as inhibition of fungal growth after 24 hrs by CLSI protocol based two fold serial dilution method; format: functional; conditions: Lodderomyces parapsilosis; summary of the method: as §1
Candida albicans [6] = assay: Antifungal activity against Candida albicans ATCC 90023 assessed as inhibition of fungal growth after 24 hrs by CLSI protocol based two fold serial dilution method; format: functional; summary of the method: as §1
Enterococcus faecalis = assay: Antibacterial activity against Enterococcus faecalis assessed as inhibition of bacterial growth after 24 hrs by CLSI protocol based two fold serial dilution method; format: functional; summary of the method: as §1
Staphylococcus aureus [7] = assay: Antibacterial activity against methicillin-resistant Staphylococcus aureus N315 assessed as inhibition of bacterial growth after 24 hrs by CLSI protocol based two fold serial dilution method; format: functional
Staphylococcus aureus [8] = assay: Antibacterial activity against Staphylococcus aureus ATCC 25923 assessed as inhibition of bacterial growth after 24 hrs by CLSI protocol based two fold serial dilution method; format: functional; summary of the method: as §1
Klebsiella pneumoniae [9] = assay: Antibacterial activity against Klebsiella pneumoniae assessed as inhibition of bacterial growth after 24 hrs by CLSI protocol based two fold serial dilution method; format: functional; summary of the method: as §1
Candida tropicalis = assay: Antifungal activity against Candida tropicalis assessed as inhibition of fungal growth after 24 hrs by CLSI protocol based two fold serial dilution method; format: functional; summary of the method: as §1
Staphylococcus aureus [10] = assay: Antibacterial activity against Staphylococcus aureus assessed as inhibition of bacterial growth after 24 hrs by CLSI protocol based two fold serial dilution method; format: functional; summary of the method: as §1
Candida albicans [11] = assay: Antifungal activity against Candida albicans assessed as inhibition of fungal growth after 24 hrs by CLSI protocol based two fold serial dilution method; format: functional; summary of the method: as §1
Saccharomyces cerevisiae = assay: Inhibition of Saccharomyces cerevisiae CGMCC 2.145 chitin synthase at 300 ug/ml using GlcNAc and UDP-GlcNAc as substrate incubated for 60 mins by microplate reader analysis relative to control; conditions: dose 300.0 µg/ml
Summary of the method: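 Chitin synthase inhibition ratio measured at 300 µg/mL test compound, relative to untreated control.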

DNA [12] = assay: Binding affinity to Klebsiella pneumoniae DNA assessed as cleavage of DNA at 50 uM and pH 7.4 and 37 °C incubated for 6 hrs by gel electrophoresis analysis
Klebsiella pneumoniae [13] = assay: Synergistic antibacterial activity against Klebsiella pneumoniae assessed as fractional inhibitory concentration index in presence of cefathiamidine by CLSI protocol based two fold serial dilution method; format: functional
Klebsiella pneumoniae [14] = assay: Bactericidal activity against Klebsiella pneumoniae assessed as log reduction in viable bacteria at 4 times MIC incubated for 1 hr followed by plating on agar plate and measured after 24 hrs by time kill assay; format: functional
Summary of the method: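 Time-kill kinetics for K. pneumoniae at 4 × MIC.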

DNA [15] = assay: Binding affinity to Klebsiella pneumoniae DNA assessed as intercalating activity by measuring intrinsic binding constant by UV-Vis spectroscopy; format: nucleic-acid assay
Summary of the method: (§2)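 DNA isolated from K. pneumoniae held at fixed concentration while test compound is added in stepwise, proportional increments; UV-vis absorption spectra recorded, following the 260 nm DNA band.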

Staphylococcus aureus [16] = assay: Additive antibacterial activity against Staphylococcus aureus assessed as fractional inhibitory concentration index in presence of cefathiamidine by CLSI protocol based two fold serial dilution method; format: functional
[17] = Inhibition of Saccharomyces cerevisiae CGMCC 2.145 chitin synthase using GlcNAc and UDP-GlcNAc as substrate incubated for 60 mins by microplate reader analysis
Summary of the method: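 Chitin synthase IC50 determined from concentration–inhibition curves.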

Klebsiella pneumoniae [18] = assay: Potentiation of cefathiamidine-induced antibacterial activity against Klebsiella pneumoniae assessed as fold reduction in cefathiamidine MIC by CLSI protocol based two fold serial dilution method; format: functional
DNA [19] = assay: Binding affinity to Klebsiella pneumoniae DNA assessed as increase in absorption peak of DNA by UV-Vis spectroscopy; format: nucleic-acid assay; summary of the method: as §2
Staphylococcus aureus [20] = assay: Antibacterial activity against methicillin-resistant Staphylococcus aureus assessed as bacterial growth inhibition in presence of cefathiamidine by CLSI protocol based two fold serial dilution method; format: functional
Summary of the method: (§3)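 Checkerboard-type pairing, with each agent tested alone and combined by CLSI two-fold serial dilution. MICs are from three independent experiments. FIC index = (MIC of A combined/MIC of A alone) + (MIC of B combined/MIC of B alone). An index ≤1 is read as synergistic and 1–2 as additive.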

DNA [21] = assay: Competitive binding affinity to Klebsiella pneumoniae DNA assessed as increase in DNA intercalation by measuring increase in absorbance at around 260 nm by UV spectroscopy; format: nucleic-acid assay
Summary of the method: (§4)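 Competitive binding with neutral red as spectral probe on K. pneumoniae DNA, monitored by UV-vis absorption spectroscopy.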

Escherichia coli [22] = assay: Antibacterial activity against Escherichia coli assessed as bacterial growth inhibition in presence of cefathiamidine by CLSI protocol based two fold serial dilution method; format: functional; summary of the method: as §1
DNA [23] = assay: Binding affinity to Klebsiella pneumoniae DNA assessed as red shift in absorption spectra by UV-Vis spectroscopy; format: nucleic-acid assay; summary of the method: as §2
Staphylococcus aureus [24] = assay: Synergistic antibacterial activity against methicillin-resistant Staphylococcus aureus assessed as fractional inhibitory concentration index in presence of cefathiamidine by CLSI protocol based two fold serial dilution method; format: functional; summary of the method: as §3
DNA [25] = assay: Binding affinity to Klebsiella pneumoniae DNA assessed as hyperchromic shift by UV-Vis spectroscopy; format: nucleic-acid assay; summary of the method: as §2
DNA [26] = assay: Competitive binding affinity to Klebsiella pneumoniae DNA assessed as intercalating activity by measuring decrease in DNA-NR probe absorption spectra at wavelength of 530 nm by UV spectroscopy; format: nucleic-acid assay; summary of the method: as §4
Klebsiella pneumoniae [27] = assay: Induction of membrane permeabilization in Klebsiella pneumoniae at 12 times MIC measured after 1 hr by propidium iodide staining based fluorescence assay; format: functional, organism-based
DNA gyrase = DNA gyrase (Escherichia coli, UniProt P0AES4+P0AES6); assay: Inhibition of Escherichia coli DNA gyrase holoenzyme assessed as reduction in pBR322 DNA supercoiling using pBR322 plasmid DNA as substrate incubated for 90 mins in presence of ATP by ethidium bromide staining based agarose gel electrophoresis analysis; format: protein-complex assay
[28] = Cytotoxicity against mouse RAW264.7 cells assessed as cell viability at 128 ug/ml after 72 hrs by MTT assay relative to control; format: cell-based; conditions: at 128 µg/mL, read-out: Activity
Summary of the method: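 RAW 264.7 mouse macrophage cells exposed to test compound; viability by colorimetric MTT proliferation assay; standard deviation from three independent experiments.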

Staphylococcus aureus [29] = assay: Antibacterial activity against Staphylococcus aureus assessed as bacterial growth inhibition in presence of cefathiamidine by CLSI protocol based two fold serial dilution method; format: functional; summary of the method: as §1
Escherichia coli [30] = assay: Synergistic antibacterial activity against Escherichia coli assessed as fractional inhibitory concentration index in presence of cefathiamidine by CLSI protocol based two fold serial dilution method; format: functional
Klebsiella pneumoniae [31] = assay: Antibacterial activity against Klebsiella pneumoniae measured every 24 hrs after 10 passages by serial dilution method; format: functional, organism-based
DNA [32] = assay: Competitive binding affinity to Klebsiella pneumoniae DNA assessed as increase in DNA-NR probe absorption intensity at wavelength of 460 nm by UV spectroscopy; format: nucleic-acid assay; summary of the method: as §4
Klebsiella pneumoniae [33] = assay: Antibacterial activity against Klebsiella pneumoniae assessed as bacterial growth inhibition in presence of cefathiamidine by CLSI protocol based two fold serial dilution method; format: functional; summary of the method: as §1

## CCCCN1CCN(c2cc3c(cc2F)c(=O)c(-c2csc(N)n2)cn3CC)CC1
Pseudomonas aeruginosa [1]
  MIC: 298 µM (≈ 128 µg/mL)
Escherichia coli [2]
  MIC: 149 µM (≈ 64 µg/mL)
Aspergillus fumigatus
  MIC: 9 µM (≈ 3.87 µg/mL)
Staphylococcus aureus [3]
  MIC: 19 µM (≈ 8.16 µg/mL)
Acinetobacter baumannii
  MIC: 19 µM (≈ 8.16 µg/mL)
Escherichia coli [4]
  MIC: 37 µM (≈ 15.9 µg/mL)
Pseudomonas aeruginosa [5]
  MIC: 75 µM (≈ 32.2 µg/mL)
Candida parapsilosis
  MIC: 19 µM (≈ 8.16 µg/mL)
Candida albicans [6]
  MIC: 149 µM (≈ 64 µg/mL)
Enterococcus faecalis
  MIC: 75 µM (≈ 32.2 µg/mL)
Staphylococcus aureus [7]
  MIC: 149 µM (≈ 64 µg/mL)
Staphylococcus aureus [8]
  MIC: 9 µM (≈ 3.87 µg/mL)
Klebsiella pneumoniae [9]
  MIC: 5 µM (≈ 2.15 µg/mL)
Candida tropicalis
  MIC: 9 µM (≈ 3.87 µg/mL)
Staphylococcus aureus [10]
  MIC: 75 µM (≈ 32.2 µg/mL)
Candida albicans [11]
  MIC: 149 µM (≈ 64 µg/mL)
Saccharomyces cerevisiae
  inhibition: 41.4%

## CCn1cc(-c2csc(N)n2)c(=O)c2cc(F)c(N3CCN(CC#N)CC3)cc21
DNA [12]
  Activity: inactive
Pseudomonas aeruginosa [1]
  MIC: 19 µM (≈ 7.84 µg/mL)
Klebsiella pneumoniae [13]
  fractional inhibitory concentration index (FICI): 0.7
Escherichia coli [2]
  MIC: 39 µM (≈ 16.1 µg/mL)
Klebsiella pneumoniae [14]
  Activity: >2.5 log10CFU/ml
DNA [15]
  K: 1.43 10^4L/mol
Aspergillus fumigatus
  MIC: 19 µM (≈ 7.84 µg/mL)
Staphylococcus aureus [16]
  fractional inhibitory concentration index (FICI): 1.12
[17]
  IC50: 180 µM
Klebsiella pneumoniae [18]
  fold change (FC): 2
DNA [19]
  Activity: Active
Staphylococcus aureus [3]
  MIC: 10 µM (≈ 4.12 µg/mL)
Staphylococcus aureus [20]
  MIC: 2 µM
Acinetobacter baumannii
  MIC: 19 µM (≈ 7.84 µg/mL)
DNA [21]
  Activity: Active
Escherichia coli [22]
  MIC: 10 µM
DNA [23]
  Activity: Active
Escherichia coli [4]
  MIC: 10 µM (≈ 4.12 µg/mL)
Pseudomonas aeruginosa [5]
  MIC: 19 µM (≈ 7.84 µg/mL)
Staphylococcus aureus [24]
  fractional inhibitory concentration index (FICI): 0.61
DNA [25]
  Activity: Active
Candida parapsilosis
  MIC: 19 µM (≈ 7.84 µg/mL)
DNA [26]
  Activity: Active
Klebsiella pneumoniae [27]
  Activity: Active
Candida albicans [6]
  MIC: 10 µM (≈ 4.12 µg/mL)
DNA gyrase
  IC50: 16.7 µM
[28]
  viability at 72 h, 128 ug/ml: 80.2%
Enterococcus faecalis
  MIC: 19 µM (≈ 7.84 µg/mL)
Staphylococcus aureus [29]
  MIC: 10 µM
Staphylococcus aureus [7]
  MIC: 19 µM (≈ 7.84 µg/mL)
Staphylococcus aureus [8]
  MIC: 10 µM (≈ 4.12 µg/mL)
Escherichia coli [30]
  fractional inhibitory concentration index (FICI): 0.73
Klebsiella pneumoniae [9]
  MIC: 5 µM (≈ 2.06 µg/mL)
Klebsiella pneumoniae [31]
  Activity: Active
Candida tropicalis
  MIC: 39 µM (≈ 16.1 µg/mL)
Staphylococcus aureus [10]
  MIC: 10 µM (≈ 4.12 µg/mL)
Candida albicans [11]
  MIC: 10 µM (≈ 4.12 µg/mL)
Saccharomyces cerevisiae
  inhibition: 64.6%
DNA [32]
  Activity: Active
Klebsiella pneumoniae [33]
  MIC: 1 µM
